Here are results for 44 compounds from ChEMBL document CHEMBL4818983, “Structure-activity relationship and hypoglycemic activity of tricyclic matrines with advantage of treating diabetic nephropathy” (Eur J Med Chem, 2020).

For this test, the system named is HepG2. The test is described as follows: Increase in glucose consumption in human HepG2 cells assessed as Gx/GDMSO ratio at 25 uM by glucose oxidase assay. The test is classed as functional. In a few lines: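 HepG2 glucose consumption screen. Test compounds at 25 μM, metformin at 5 mM. Activity expressed as ratio of glucose consumption to DMSO-treated cells (Gx/G_DMSO).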
`O=S(=O)(c1ccc(C(F)(F)F)cc1)N1C[C@@H]2CCCN3CCC[C@@H]([C@H]23)[C@H]1CCCCN=C=S`: the Ratio stood at 1.02.

For the compound `O=C1CCC[C@@H]2[C@H]3CCCN4CCC[C@@H](CN12)[C@@H]34` [MATRINE], the Ratio was found to be 1.26.

With `CCCC[C@@H]1[C@H]2CCCN3CCC[C@@H](CN1C(=O)Nc1c(C)cccc1C)[C@@H]23`, the Ratio came out at 1.14.

As for `CCCC[C@@H]1[C@H]2CCCN3CCC[C@@H](CN1C(=O)Nc1ccc(C)cc1)[C@@H]23`, the Ratio stood at 1.04.

As to `COC(=O)CCC[C@@H]1[C@H]2CCCN3CCC[C@H](CN1S(=O)(=O)c1ccc(C)cc1)[C@@H]23`, the Ratio was 1.14.

For the compound `CCCC[C@@H]1[C@H]2CCCN3CCC[C@H](CN1S(=O)(=O)c1cccc(C(F)(F)F)c1)[C@@H]23`, the Ratio is 1.2.

Take `O=C1C=CC[C@@H]2[C@H]3CCCN4CCC[C@@H](CN12)[C@@H]34` [SOPHOCARPINE]: the Ratio is 1.11.

Consider `CCCC[C@@H]1[C@H]2CCCN3CCC[C@H](CN1S(=O)(=O)c1ccccc1C(F)(F)F)[C@@H]23`, for which the Ratio was 1.26.

As for `O=C(O)CCC[C@@H]1[C@H]2CCCN3CCC[C@H](CN1S(=O)(=O)c1cccc(C(F)(F)F)c1)[C@@H]23`, the Ratio is 1.16.

For `Cc1ccc(S(=O)(=O)N2C[C@H]3CCCN4CCC[C@@H]([C@H]34)[C@H]2CCCCO)cc1`, the Ratio is 1.12.

Consider `CCCC[C@@H]1[C@H]2CCCN3CCC[C@@H](CN1C(=O)Nc1ccc(C(F)(F)F)cc1)[C@@H]23`, for which the Ratio amounted to 1.08.

Consider `O=C1CCC[C@@H]2[C@H]3CCCN4CCC[C@H](CN12)[C@@H]34` [SOPHORIDINE], for which the Ratio worked out at 1.22.

As to `CCCC[C@@H]1[C@H]2CCCN3CCC[C@@H](CN1C(=O)Nc1ccccc1C(F)(F)F)[C@@H]23`, the Ratio was found to be 1.03.

As to `CCCC[C@@H]1[C@H]2CCCN3CCC[C@@H](CN1C(=O)Nc1cccc(C)c1)[C@@H]23`, the Ratio came out at 1.32.

On to `O=S(=O)(c1ccc(C(F)(F)F)cc1)N1C[C@@H]2CCCN3CCC[C@@H]([C@H]23)[C@H]1CCCCO`, for which the Ratio stood at 1.04.

Regarding `CCCC[C@@H]1[C@H]2CCCN3CCC[C@@H](CN1C(=O)Nc1ccc(F)cc1)[C@@H]23`, the Ratio was 1.02.

Consider `CCCC[C@@H]1[C@H]2CCCN3CCC[C@@H](CN1C(=O)Nc1ccc(OC(F)(F)F)cc1)[C@@H]23`, for which the Ratio turned out to be 1.07.

With `O=S(=O)(c1cccc(C(F)(F)F)c1)N1C[C@H]2CCCN3CCC[C@@H]([C@H]23)[C@H]1CCCCO`, the Ratio amounted to 1.25.

For the compound `COC(=O)CCC[C@@H]1[C@H]2CCCN3CCC[C@H](CN1S(=O)(=O)c1ccc(C(F)(F)F)cc1)[C@@H]23`, the Ratio is 1.13.

Consider `CCCC[C@@H]1[C@H]2CCCN3CCC[C@@H](CN1C(=O)Nc1ccccc1C)[C@@H]23`, for which the Ratio was determined as 1.3.

Regarding `Nc1nnc(CCC[C@@H]2[C@H]3CCCN4CCC[C@@H](CN2S(=O)(=O)c2ccc(C(F)(F)F)cc2)[C@@H]34)o1`, the Ratio came to 1.18.

For `Cc1ccc(S(=O)(=O)N2C[C@@H]3CCCN4CCC[C@@H]([C@H]34)[C@H]2CCCCO)cc1`, the Ratio was found to be 1.16.

For `COC(=O)CCC[C@@H]1[C@H]2CCCN3CCC[C@H](CN1S(=O)(=O)c1ccccc1C(F)(F)F)[C@@H]23`, the Ratio is recorded as 1.23.

For the compound `CCCC[C@@H]1[C@H]2CCCN3CCC[C@H](CN1S(=O)(=O)c1ccc(C(F)(F)F)cc1)[C@@H]23`, the Ratio was 1.17.

For the compound `Nc1nnc(CCC[C@@H]2[C@H]3CCCN4CCC[C@@H](CN2S(=O)(=O)c2cccc(C(F)(F)F)c2)[C@@H]34)o1`, the Ratio turned out to be 1.34.

In the case of `CCCC[C@@H]1[C@H]2CCCN3CCC[C@@H](CN1C(=O)Nc1cccc(C(F)(F)F)c1)[C@@H]23`, the Ratio is reported as 1.

Take `CCNc1nnc(CCC[C@@H]2[C@H]3CCCN4CCC[C@@H](CN2S(=O)(=O)c2ccc(C)cc2)[C@@H]34)s1`: the Ratio is 0.79.

Regarding `CC[C@@H]1[C@H]2CCCN3CCC[C@@H](CN1S(=O)(=O)c1ccccc1C(F)(F)F)[C@@H]23`, the Ratio turned out to be 1.26.

As for `CC(=O)Nc1nnc(CCC[C@@H]2[C@H]3CCCN4CCC[C@@H](CN2S(=O)(=O)c2cccc(C(F)(F)F)c2)[C@@H]34)s1`, the Ratio came to 0.89.

Consider `COC(=O)CCC[C@@H]1[C@H]2CCCN3CCC[C@H](CN1S(=O)(=O)c1cccc(C(F)(F)F)c1)[C@@H]23`, for which the Ratio is 1.21.

With `O=C(O)CCC[C@@H]1[C@H]2CCCN3CCC[C@H](CN1S(=O)(=O)c1ccccc1C(F)(F)F)[C@@H]23`, the Ratio was 1.12.

As to `CCCC[C@@H]1[C@H]2CCCN3CCC[C@@H](CN1S(=O)(=O)c1ccc(C)cc1)[C@@H]23`, the Ratio worked out at 1.03.

Take `O=S(=O)(c1ccccc1C(F)(F)F)N1C[C@H]2CCCN3CCC[C@@H]([C@H]23)[C@H]1CCCCO`: the Ratio turned out to be 1.24.

In the case of `CNc1nnc(CCC[C@@H]2[C@H]3CCCN4CCC[C@@H](CN2S(=O)(=O)c2cccc(C(F)(F)F)c2)[C@@H]34)s1`, the Ratio came to 0.86.

Take `CCCC[C@@H]1[C@H]2CCCN3CCC[C@@H](CN1S(=O)(=O)c1ccccc1C(F)(F)F)[C@@H]23`: the Ratio is given as 1.01.

For the compound `O=C(O)C[C@@H]1[C@H]2CCCN3CCC[C@@H](CN1S(=O)(=O)c1cccc(C(F)(F)F)c1)[C@@H]23`, the Ratio was 1.06.

Turning to `O=C(O)CCC[C@@H]1[C@H]2CCCN3CCC[C@H](CN1S(=O)(=O)c1ccc(C(F)(F)F)cc1)[C@@H]23`, the Ratio came out at 0.99.

In the case of `Nc1nnc(CCC[C@@H]2[C@H]3CCCN4CCC[C@@H](CN2S(=O)(=O)c2cccc(C(F)(F)F)c2)[C@@H]34)s1`, the Ratio came out at 1.04.

As to `O=C(O)CCC[C@@H]1[C@H]2CCCN3CCC[C@@H](CN1S(=O)(=O)c1ccc(C(F)(F)F)cc1)[C@@H]23`, the Ratio amounted to 1.03.

As to `CCCC[C@@H]1[C@H]2CCCN3CCC[C@H](CN1S(=O)(=O)c1ccc(C)cc1)[C@@H]23`, the Ratio is given as 1.07.

Regarding `CN(C)c1nnc(CCC[C@@H]2[C@H]3CCCN4CCC[C@@H](CN2S(=O)(=O)c2cccc(C(F)(F)F)c2)[C@@H]34)s1`, the Ratio is listed as 0.97.

As to `O=S(=O)(c1ccc(C(F)(F)F)cc1)N1C[C@H]2CCCN3CCC[C@@H]([C@H]23)[C@H]1CCCCO`, the Ratio was 1.06.

As for `Cc1ccc(S(=O)(=O)N2C[C@@H]3CCCN4CCC[C@@H]([C@H]34)[C@H]2CCCC(=O)O)cc1`, the Ratio came to 0.87.

Consider `CC[C@@H]1[C@H]2CCCN3CCC[C@@H](CN1S(=O)(=O)c1ccc(C(F)(F)F)cc1)[C@@H]23`, for which the Ratio was 1.32.
